According to ChEMBL document CHEMBL1126945, “Synthesis and evaluation of 3-modified 1D-myo-inositols as inhibitors and substrates of phosphatidylinositol synthase and inhibitors of myo-inositol uptake by cells” (1993):

Columns and labels:
[1] = molecular target: T1, CDP-diacylglycerol--inositol 3-phosphatidyltransferase (Mus musculus) (UniProt Q8VDP6); assay: Tested as substrate of phosphatidylinositol synthase in mouse brain by measuring percent CMP formation compared with myo-inositol tested at 5 mM; format: functional, tissue-based
T1 sequence (whole entry): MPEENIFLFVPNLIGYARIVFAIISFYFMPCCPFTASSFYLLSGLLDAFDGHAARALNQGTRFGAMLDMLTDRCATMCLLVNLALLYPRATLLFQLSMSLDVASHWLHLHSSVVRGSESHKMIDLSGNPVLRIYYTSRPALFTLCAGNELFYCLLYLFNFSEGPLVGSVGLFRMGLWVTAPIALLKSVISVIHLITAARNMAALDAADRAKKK
How it was run: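 Mouse brain microsomes (12-day-old mice; 900g then 12000g pellet) as PtdIns synthase source. 37 °C, 50 mM Tris-HCl pH 8.3, 48 mM MgCl₂, 0.5 mM CDP-dipalmitin, 0.25% Triton X-100, 5 mM analogue or myo-inositol, 0.5 mg microsomal protein. Stopped in linear phase with CHCl₃-MeOH; aqueous CMP read at 280 nm. Expressed as % of myo-inositol; averages of two or more determinations.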

[2] = molecular target: T1, CDP-diacylglycerol--inositol 3-phosphatidyltransferase (Mus musculus); assay: Tested for inhibition of phosphatidylinositol synthase from mouse brain at 5 mM
How it was run: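 Mouse brain microsomal PtdIns synthase; incorporation of 0.5 mM myo-[2-³H]inositol into CHCl₃-soluble lipid at 37 °C with Tris-HCl pH 8.3, 48 mM MgCl₂, 0.5 mM CDP-dipalmitin, 0.25% Triton X-100, 5 mM analogue, 0.05 mg microsomal protein. Stopped at 20 min with HCl/MeOH and CHCl₃; organic phase scintillation counted. Averages of two or more determinations.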

Rattus norvegicus [3] = species on record: Rattus norvegicus; assay: Tested for inhibition of myo-[3H]inositol uptake in F111 rat fibroblast cells at 5 mM; format: functional
How it was run: (§1)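 F111 rat fibroblasts grown overnight on coverslips in inositol-free DMEM with 10% dialyzed calf serum and 10 μM myo-inositol, washed, then incubated 120 min at 37 °C, 5% CO₂ in Krebs-Ringer (HEPES pH 7.4) with 10 μM myo-[³H]inositol and 5 mM analogue. Washed, lysed in 1% SDS; radioactivity counted and normalised to BCA protein.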

[4] = Michaelis-Menten constant was determined
Rattus norvegicus [5] = species on record: Rattus norvegicus; assay: Tested for inhibition of myo-inositol uptake in F111 rat fibroblast cells at 5 mM; format: functional; how it was run: as §1

Row | Formation [1] [%] | inhibition [2] [%] | Km [4] [mM] | Compound | inhibition at 5000 µM (Rattus norvegicus [3]) [%] | inhibition at 5000 µM (Rattus norvegicus [5]) [%]
1 | 0 | 28 | – | CO[C@H]1C[C@@H](O)[C@H](O)[C@H](O)[C@H]1O | – | –
2 | 9 | 19 | – | N[C@H]1[C@@H](O)[C@H](O)[C@H](O)[C@@H](O)[C@H]1O | 87 | –
3 | 1 | 30 | – | O[C@@H]1[C@@H](O)[C@H](O)[C@@H](Cl)[C@@H](O)[C@H]1O | – | –
4 | 100 | – | 1.5 | O[C@H]1[C@H](O)[C@@H](O)[C@H](O)[C@@H](O)[C@H]1O | – | –
5 | 7 | 37 | – | O[C@@H]1[C@@H](O)[C@H](O)[C@@H](F)[C@@H](O)[C@H]1O | 97 | –
6 | 1.5 | 40 | – | O[C@@H]1[C@@H](O)[C@@H](O)[C@@H](S)[C@@H](O)[C@@H]1O | – | –
7 | 7 | 47 | – | O=C1[C@@H](O)[C@H](O)[C@@H](O)[C@H](O)[C@@H]1O | – | –
8 | 0 | 10 | – | CO[C@@H]1[C@H](O)[C@@H](O)[C@@H](O)[C@H](O)[C@@H]1N=[N+]=[N-] | – | –
9 | 6 | 9 | – | O[C@H]1[C@@H](O)[C@H](O)C[C@H](O)[C@@H]1O | – | 80
10 | 28 | 22 | – | O[C@@H]1[C@H](F)[C@@H](O)[C@@H](O)[C@H](O)[C@@H]1O | – | –

Row | Compound | Formation [1] [%] | inhibition [2] [%] | Km [4] [mM] | inhibition at 5000 µM (Rattus norvegicus [3]) [%] | inhibition at 5000 µM (Rattus norvegicus [5]) [%]
11 | [N-]=[N+]=N[C@@H]1[C@H](O)[C@H](O)[C@@H](O)[C@@H](O)[C@@H]1O | 1 | 17 | – | – | –
